The structures appear in SMILES notation. Where a SMILES comes first, the peptide text is derived from it. Bridges are numbered along the chain shown (N, C = ends). [ ]: non-standard residue; d: D form. dPen = CC(C)(S)[C@@H](N)C(=O)O

Sequence of Mu-type opioid receptor (Rattus norvegicus, UniProt P33535) (P33535 whole entry): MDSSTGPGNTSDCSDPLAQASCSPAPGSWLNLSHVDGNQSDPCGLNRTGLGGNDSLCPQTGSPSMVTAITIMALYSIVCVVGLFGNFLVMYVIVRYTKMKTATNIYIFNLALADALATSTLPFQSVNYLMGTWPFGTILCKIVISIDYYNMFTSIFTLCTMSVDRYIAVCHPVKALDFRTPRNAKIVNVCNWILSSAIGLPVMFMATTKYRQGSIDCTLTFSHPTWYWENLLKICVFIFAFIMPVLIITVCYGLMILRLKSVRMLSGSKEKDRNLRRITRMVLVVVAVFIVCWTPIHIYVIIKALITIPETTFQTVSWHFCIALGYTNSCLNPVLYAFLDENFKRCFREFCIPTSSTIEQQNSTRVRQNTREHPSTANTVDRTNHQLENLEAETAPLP
Sequence of Delta-type opioid receptor (Rattus norvegicus, UniProt P33533) (P33533 whole entry): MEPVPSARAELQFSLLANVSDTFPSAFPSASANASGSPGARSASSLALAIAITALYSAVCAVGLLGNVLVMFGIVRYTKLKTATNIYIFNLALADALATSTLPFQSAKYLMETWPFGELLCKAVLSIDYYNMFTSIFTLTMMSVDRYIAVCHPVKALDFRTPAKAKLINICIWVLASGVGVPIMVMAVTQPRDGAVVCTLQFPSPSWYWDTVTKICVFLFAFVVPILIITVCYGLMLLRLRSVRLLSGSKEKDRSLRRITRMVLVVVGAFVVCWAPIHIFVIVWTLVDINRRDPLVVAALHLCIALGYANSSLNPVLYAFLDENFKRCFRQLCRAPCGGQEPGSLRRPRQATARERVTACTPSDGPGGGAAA
Sequence of Mu-type opioid receptor (Cavia porcellus, UniProt P97266) (P97266 whole entry): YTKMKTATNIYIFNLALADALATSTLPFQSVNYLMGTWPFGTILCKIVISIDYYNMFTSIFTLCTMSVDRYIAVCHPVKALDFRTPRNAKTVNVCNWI

The target in the first test is Delta-type opioid receptor (Mus musculus, UniProt P32300). The experiment in a line: Inhibitory concentration against delta opioid receptor of electrically induced smooth muscle contraction of mouse vas deferens. Type of test: functional.
Sequence of Delta-type opioid receptor (Mus musculus, UniProt P32300) (P32300 whole entry): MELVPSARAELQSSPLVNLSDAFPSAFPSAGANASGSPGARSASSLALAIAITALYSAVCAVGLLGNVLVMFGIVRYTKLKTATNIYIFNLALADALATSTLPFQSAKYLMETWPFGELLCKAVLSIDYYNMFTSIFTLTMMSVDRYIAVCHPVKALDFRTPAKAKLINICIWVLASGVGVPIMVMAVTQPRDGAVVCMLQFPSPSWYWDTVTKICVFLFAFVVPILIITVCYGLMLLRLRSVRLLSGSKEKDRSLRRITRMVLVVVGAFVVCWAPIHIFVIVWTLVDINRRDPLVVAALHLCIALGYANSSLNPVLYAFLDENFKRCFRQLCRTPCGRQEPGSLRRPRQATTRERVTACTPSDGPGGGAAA
Usually IC50 stands for the concentration needed to halve the response being measured. Low values mean greater potency, high ones weaker potency. Take `CC1(C)SSC[C@@H](C(=O)N[C@@H](Cc2ccccc2)C(=O)O)NC(=O)[C@H](Cc2ccccc2)NC(=O)CNC(=O)[C@@H]1NC(=O)[C@@H](N)Cc1ccc(O)cc1` (H-Y[dPen]GFCF-OH; disulfide 2-5): the IC50 was 0.016 nM.

`CC1(C)SSC[C@@H](C(=O)N[C@@H](Cc2ccccc2)C(=O)O)NC(=O)[C@H](Cc2ccc(Br)cc2)NC(=O)CNC(=O)[C@@H]1NC(=O)[C@@H](N)Cc1ccc(O)cc1` showed an IC50 of 0.028 nM.

In turn, `CC1(C)SSC[C@@H](C(=O)N[C@@H](Cc2ccccc2)C(=O)O)NC(=O)[C@H](Cc2ccc(Cl)cc2)NC(=O)CNC(=O)[C@@H]1NC(=O)[C@@H](N)Cc1ccc(O)cc1` showed an IC50 of 0.076 nM.

Molecule `CC1(C)SSC[C@@H](C(=O)N[C@@H](Cc2ccccc2)C(=O)O)NC(=O)[C@H](Cc2ccc(F)cc2)NC(=O)CNC(=O)[C@@H]1NC(=O)[C@@H](N)Cc1ccc(O)cc1` yielded an IC50 of 0.028 nM.

The molecule `CC1(C)SSC[C@@H](C(=O)N[C@@H](Cc2ccccc2)C(=O)O)NC(=O)[C@H](Cc2ccc(I)cc2)NC(=O)CNC(=O)[C@@H]1NC(=O)[C@@H](N)Cc1ccc(O)cc1` showed an IC50 of 0.3 nM.

The target in another test is Delta-type opioid receptor (Rattus norvegicus, UniProt P33533). Put plainly: Binding affinity towards delta opioid receptor was determined in rat brain using [H]-[p-Cl-Phe4]-DPDPE as radioligand. Type of test: tissue-based. An outline of the steps:
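Rat brain membranes washed in 50 mM Tris-HCl pH 7.4, preincubated 30 min at 25 °C to strip endogenous peptides. Buffer contains BSA, bestatin, bacitracin, captopril and toluenesulfonyl fluoride. Incubation 3 h at 25 °C. Nonspecific binding with 10 μM naltrexone. Filtration, scintillation counting, nonlinear least-squares fit, n ≥ 6.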
Take `CC1(C)SSC[C@@H](C(=O)N[C@@H](Cc2ccccc2)C(=O)O)NC(=O)[C@H](Cc2ccccc2)NC(=O)CNC(=O)[C@@H]1NC(=O)[C@@H](N)Cc1ccc(O)cc1` (H-Y[dPen]GFCF-OH; disulfide 2-5): the IC50 came out at 1.4 nM.

`CC1(C)SSC[C@@H](C(=O)N[C@@H](Cc2ccccc2)C(=O)O)NC(=O)[C@H](Cc2ccc(Br)cc2)NC(=O)CNC(=O)[C@@H]1NC(=O)[C@@H](N)Cc1ccc(O)cc1` had an IC50 of 1 nM.

`CC1(C)SSC[C@@H](C(=O)N[C@@H](Cc2ccccc2)C(=O)O)NC(=O)[C@H](Cc2ccc(Cl)cc2)NC(=O)CNC(=O)[C@@H]1NC(=O)[C@@H](N)Cc1ccc(O)cc1`: the IC50 amounted to 0.51 nM.

On to `CC1(C)SSC[C@@H](C(=O)N[C@@H](Cc2ccccc2)C(=O)O)NC(=O)[C@H](Cc2ccc(F)cc2)NC(=O)CNC(=O)[C@@H]1NC(=O)[C@@H](N)Cc1ccc(O)cc1`, for which the IC50 amounted to 0.71 nM.

`CC1(C)SSC[C@@H](C(=O)N[C@@H](Cc2ccccc2)C(=O)O)NC(=O)[C@H](Cc2ccc(I)cc2)NC(=O)CNC(=O)[C@@H]1NC(=O)[C@@H](N)Cc1ccc(O)cc1` yielded an IC50 of 1.2 nM.

The next test has as its target Mu-type opioid receptor (Cavia porcellus, UniProt P97266). Put plainly: Inhibitory concentration against electrically evoked contractions of guinea pig ileum longitudinal muscle-myenteric plexus. Type of test: functional, tissue-based. The method, boiled down:
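Longitudinal muscle-myenteric plexus strips from male Hartley guinea pigs (250–500 g) in oxygenated Krebs bicarbonate at 37 °C, 1-g tension. Transmural stimulation at 0.1 Hz, 0.4-ms pulses, supramaximal voltage. Cumulative agonist doses with 3 min contact each. Inhibition is relative to contraction height over the preceding 1 min.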
Turning to `CC1(C)SSC[C@@H](C(=O)N[C@@H](Cc2ccccc2)C(=O)O)NC(=O)[C@H](Cc2ccccc2)NC(=O)CNC(=O)[C@@H]1NC(=O)[C@@H](N)Cc1ccc(O)cc1` (H-Y[dPen]GFCF-OH; disulfide 2-5), half-maximal inhibition (IC50) required 82.7 nM.

The molecule `CC(C)[C@H](NC(=O)[C@H](CC(=O)O)NC(=O)[C@H](Cc1ccccc1)NC(=O)[C@@H](C)NC(=O)[C@@H](N)Cc1ccc(O)cc1)C(=O)N[C@H](C(=O)NCC(N)=O)C(C)C` [DELTORPHIN C] yielded an IC50 of more than 1500 nM.

The molecule `CC1(C)SSC[C@@H](C(=O)N[C@@H](Cc2ccccc2)C(=O)O)NC(=O)[C@H](Cc2ccc(Br)cc2)NC(=O)CNC(=O)[C@@H]1NC(=O)[C@@H](N)Cc1ccc(O)cc1` registered an IC50 of 120 nM.

`CC1(C)SSC[C@@H](C(=O)N[C@@H](Cc2ccccc2)C(=O)O)NC(=O)[C@H](Cc2ccc(Cl)cc2)NC(=O)CNC(=O)[C@@H]1NC(=O)[C@@H](N)Cc1ccc(O)cc1` gave an IC50 of 36 nM.

The molecule `CC1(C)SSC[C@@H](C(=O)N[C@@H](Cc2ccccc2)C(=O)O)NC(=O)[C@H](Cc2ccc(F)cc2)NC(=O)CNC(=O)[C@@H]1NC(=O)[C@@H](N)Cc1ccc(O)cc1` returned an IC50 of 32 nM.

Molecule `CC1(C)SSC[C@@H](C(=O)N[C@@H](Cc2ccccc2)C(=O)O)NC(=O)[C@H](Cc2ccc(I)cc2)NC(=O)CNC(=O)[C@@H]1NC(=O)[C@@H](N)Cc1ccc(O)cc1` registered an IC50 of 640 nM.

Test system in the next test: not listed separately
Put plainly: Selectivity ratio (GPI/MVD) of the compound. The format is functional. The method, boiled down:
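IC50 ratio GPI/MVD. GPI: guinea pig ileum strips, 1-g tension, 0.4-ms pulses. MVD: male ICR mouse vas deferens (25–40 g), Mg-free Krebs, 0.5-g tension, 2.0-ms pulses. Both tissues at 37 °C, 0.1 Hz, cumulative doses with 3 min contact. Hill-equation fit, ≥4 tissues each.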
With `CC1(C)SSC[C@@H](C(=O)N[C@@H](Cc2ccccc2)C(=O)O)NC(=O)[C@H](Cc2ccccc2)NC(=O)CNC(=O)[C@@H]1NC(=O)[C@@H](N)Cc1ccc(O)cc1` (H-Y[dPen]GFCF-OH; disulfide 2-5), the Selectivity turned out to be 5100.

`CC1(C)SSC[C@@H](C(=O)N[C@@H](Cc2ccccc2)C(=O)O)NC(=O)[C@H](Cc2ccc(Br)cc2)NC(=O)CNC(=O)[C@@H]1NC(=O)[C@@H](N)Cc1ccc(O)cc1`: the Selectivity worked out at 4300.

As to `CC1(C)SSC[C@@H](C(=O)N[C@@H](Cc2ccccc2)C(=O)O)NC(=O)[C@H](Cc2ccc(Cl)cc2)NC(=O)CNC(=O)[C@@H]1NC(=O)[C@@H](N)Cc1ccc(O)cc1`, the Selectivity came to 470.

Consider `CC1(C)SSC[C@@H](C(=O)N[C@@H](Cc2ccccc2)C(=O)O)NC(=O)[C@H](Cc2ccc(F)cc2)NC(=O)CNC(=O)[C@@H]1NC(=O)[C@@H](N)Cc1ccc(O)cc1`, for which the Selectivity was found to be 1100.

On to `CC1(C)SSC[C@@H](C(=O)N[C@@H](Cc2ccccc2)C(=O)O)NC(=O)[C@H](Cc2ccc(I)cc2)NC(=O)CNC(=O)[C@@H]1NC(=O)[C@@H](N)Cc1ccc(O)cc1`, for which the Selectivity amounted to 2100.

In a further test the target is Mu-type opioid receptor (Rattus norvegicus, UniProt P33535). The experiment in a line: Binding affinity towards mu opioid receptor was determined in rat brain using [3H]CTOP as radioligand. The format is tissue-based. An outline of the steps:
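Rat brain membranes washed in 50 mM Tris-HCl pH 7.4, preincubated 30 min at 25 °C. Competition against 0.5 nM [3H]CTOP, 10 analog concentrations over an 800-fold range, in peptidase-inhibitor buffer with BSA. Incubation 3 h at 25 °C. Nonspecific binding defined by 10 μM naltrexone. Bound ligand filtered and counted; IC50 by nonlinear least-squares regression, at least three runs in duplicate.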
For the molecule `CC1(C)SSC[C@@H](C(=O)N[C@@H](Cc2ccccc2)C(=O)O)NC(=O)[C@H](Cc2ccccc2)NC(=O)CNC(=O)[C@@H]1NC(=O)[C@@H](N)Cc1ccc(O)cc1` (H-Y[dPen]GFCF-OH; disulfide 2-5), the half-inhibitory concentration (IC50) worked out at 280 nM.

`CC1(C)SSC[C@@H](C(=O)N[C@@H](Cc2ccccc2)C(=O)O)NC(=O)[C@H](Cc2ccc(Br)cc2)NC(=O)CNC(=O)[C@@H]1NC(=O)[C@@H](N)Cc1ccc(O)cc1` came in with a half-inhibitory concentration (IC50) of 530 nM.

With `CC1(C)SSC[C@@H](C(=O)N[C@@H](Cc2ccccc2)C(=O)O)NC(=O)[C@H](Cc2ccc(Cl)cc2)NC(=O)CNC(=O)[C@@H]1NC(=O)[C@@H](N)Cc1ccc(O)cc1`, the IC50 turned out to be 83 nM.

`CC1(C)SSC[C@@H](C(=O)N[C@@H](Cc2ccccc2)C(=O)O)NC(=O)[C@H](Cc2ccc(F)cc2)NC(=O)CNC(=O)[C@@H]1NC(=O)[C@@H](N)Cc1ccc(O)cc1` gave an IC50 of 110 nM.

Regarding `CC1(C)SSC[C@@H](C(=O)N[C@@H](Cc2ccccc2)C(=O)O)NC(=O)[C@H](Cc2ccc(I)cc2)NC(=O)CNC(=O)[C@@H]1NC(=O)[C@@H](N)Cc1ccc(O)cc1`, the IC50 was found to be 1600 nM.

A further test relates to Opioid receptors; mu & delta. The experiment in a line: Selectivity ratio (mu/delta) of the compound. The format is protein assay.
Turning to `CC1(C)SSC[C@@H](C(=O)N[C@@H](Cc2ccccc2)C(=O)O)NC(=O)[C@H](Cc2ccccc2)NC(=O)CNC(=O)[C@@H]1NC(=O)[C@@H](N)Cc1ccc(O)cc1` (H-Y[dPen]GFCF-OH; disulfide 2-5), the Selectivity was 200.

As to `CC1(C)SSC[C@@H](C(=O)N[C@@H](Cc2ccccc2)C(=O)O)NC(=O)[C@H](Cc2ccc(Br)cc2)NC(=O)CNC(=O)[C@@H]1NC(=O)[C@@H](N)Cc1ccc(O)cc1`, the Selectivity worked out at 530.

Regarding `CC1(C)SSC[C@@H](C(=O)N[C@@H](Cc2ccccc2)C(=O)O)NC(=O)[C@H](Cc2ccc(Cl)cc2)NC(=O)CNC(=O)[C@@H]1NC(=O)[C@@H](N)Cc1ccc(O)cc1`, the Selectivity was determined as 160.

`CC1(C)SSC[C@@H](C(=O)N[C@@H](Cc2ccccc2)C(=O)O)NC(=O)[C@H](Cc2ccc(F)cc2)NC(=O)CNC(=O)[C@@H]1NC(=O)[C@@H](N)Cc1ccc(O)cc1`: the Selectivity is 160.

Regarding `CC1(C)SSC[C@@H](C(=O)N[C@@H](Cc2ccccc2)C(=O)O)NC(=O)[C@H](Cc2ccc(I)cc2)NC(=O)CNC(=O)[C@@H]1NC(=O)[C@@H](N)Cc1ccc(O)cc1`, the Selectivity worked out at 1300.

The record behind these values is ChEMBL document CHEMBL1127487, “Cyclic enkephalin analogs with exceptional potency at peripheral delta opioid receptors” (J Med Chem, 1994).
